How the values were obtained:
[1] = Toxic effect in rats; type: toxicity, organism-based; settings: rat, in vivo
How it was run: (§1)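 Male Sprague-Dawley rats (160–200 g), two per dose; single i.p. dose of compound suspended in sterile 0.9% saline. Acute lethality scored over 24 h after dosing.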

[2] = (§2) Percent inhibition of Alcohol dehydrogenase activity in mice liver at dose 0.13 mmol/kg; type: tissue-based
How it was run: (§3)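 Male Swiss-Webster mice (20–25 g), fed, given one ip dose of reagent suspended in sterile 0.9% saline, then ethanol 3 g/kg ip (40% w/v in saline) 22–24 h later. Liver removed once blood ethanol approached zero, chilled, homogenized, clarified by centrifugation. ADH activity taken as initial-velocity difference, ethanol/NAD⁺ assay minus same assay with 10 mM pyrazole, per mg protein. Four or five mice per group.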

[3] = Toxic effect in mice; type: toxicity, organism-based; settings: mouse, in vivo
How it was run: (§4)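 Male Swiss-Webster mice (20–25 g); single i.p. dose of compound suspended in sterile 0.9% saline. Acute lethality scored over 24 h; LD₅₀ with limits at p ≤ 0.05 from three doses on 15 mice.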

[4] = target: T1, Alcohol dehydrogenase (Equus caballus) (UniProt P00327+P00328); experiment: The compound was tested for the ability to inactivate horse liver alcohol dehydrogenase in the presence of 0.2 mM NAD+K
[5] = (§5) Percent inhibition of Alcohol dehydrogenase activity in rat liver at dose 0.13 mmol/kg; type: tissue-based
How it was run: (§6)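 Fed male Sprague-Dawley rats (160–200 g) received a single ip saline-suspended reagent dose, then ethanol 2 g/kg ip (40% w/v in saline) 22–24 h afterwards. Liver excised when blood ethanol neared zero, homogenized on ice, centrifuged. Activity = initial rate with ethanol and NAD⁺ minus rate in control assay containing 10 mM pyrazole, expressed per mg protein. Two rats per experiment.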

[6] = (§7) Percent inhibition of rate of ethanol metabolism in mice at dose 0.13 mmol/kg; settings: in the assay text read “0.48 mmol/kg” for “0.13 mmol/kg”
How it was run: (§8)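 Mice (male Swiss-Webster, fed) dosed ip with reagent in saline 22–24 h before ethanol 3 g/kg ip. Tail-vein blood (5 µL) deproteinized with Ba(OH)₂/ZnSO₄, 1-propanol internal standard, analyzed by GC with flame-ionization detection. Elimination slope fitted excluding absorption (1–2 h), multiplied by r (dose / theoretical zero-time blood level) to give metabolic rate. Four or five mice per group.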

[7] = target: T1, Alcohol dehydrogenase (Equus caballus); experiment: The compound was tested for the ability to inactivate horse liver alcohol dehydrogenase in the presence of 1 mM NAD+K
Mus musculus [8] = experiment: Percent inhibition of recovery of rotarod performance in mice at dose 0.13 mmol/kg; type: functional
How it was run: (§9)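 Mice trained to hang on a 2-cm rod rotating at 7 rpm, two 15-min periods. Reagent given ip 22 h before ethanol 3 g/kg; five mice per dose, five vehicle controls. Impairment = 100(15 − minutes on rod)/15, probit-transformed; t1/2 for regaining 50% performance by regression. Inhibition = [t1/2(treated) − t1/2(control)]/t1/2(treated).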

Rattus norvegicus [9] = experiment: (§10) Percent inhibition of rate of ethanol metabolism in rats at dose 0.13 mmol/kg; type: functional
How it was run: (§11)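 Rats (male Sprague-Dawley, fed) pretreated ip with reagent suspended in saline 22–24 h before ethanol 2 g/kg ip. Serial 5 µL tail-vein samples, Ba(OH)₂/ZnSO₄ deproteinization with 1-propanol internal standard, GC-FID. Metabolic rate = blood-ethanol decline slope × ratio of dose to extrapolated zero-time blood level. Two rats per experiment.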

Mus musculus [10] = experiment: In vivo inhibition of recovery of rotarod performance in mice at a dose of 0.48 mM/kg; type: functional; how it was run: as §9
Mus musculus [11] = experiment: In vivo inhibition of ADH activity in mice liver at a dose of 0.48 mmol/kg; type: functional; how it was run: as §3
Rattus norvegicus [12] = experiment: In vivo inhibition of rate of ethanol metabolism in rats at dose 0.48 mmol/kg; type: functional; how it was run: as §11
Rattus norvegicus [13] = experiment: In vivo inhibition of ADH activity in rat liver at a dose of 0.48 mM/kg; type: functional; how it was run: as §6
[14] = Toxic effect in mice was determined in vivo; type: toxicity, organism-based; settings: mouse; how it was run: as §4
[15] = target: T1, Alcohol dehydrogenase (Equus caballus); experiment: The compound was tested for the ability to inactivate horse liver alcohol dehydrogenase in the presence of 1 mM NAD+; second order rate constant M-1 min-1
[16] = Toxic effect in rats was determined in vivo; type: toxicity, organism-based; settings: rat; how it was run: as §1
Mus musculus [17] = experiment: In vivo inhibition of rate of ethanol metabolism in mice at dose 0.48 mmol/kg; type: functional; how it was run: as §8
[18] = target: T1, Alcohol dehydrogenase (Equus caballus); experiment: The compound was tested for the ability to inactivate horse liver alcohol dehydrogenase in the absence of NAD+k
[19] = target: T2, Alcohol dehydrogenase (Homo sapiens) (UniProt P07327+P08319+P00325+P00326+P40394+P11766+P28332); experiment: The compound was tested for the ability to inactivate human liver alcohol dehydrogenase in the presence of 1 mM NAD+k
How it was run: (§12)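 Human liver ADH, purified on carboxymethyl- and DEAE-cellulose plus (NH₄)₂SO₄ (60%) with 5% ethanol throughout, ethanol dialysed out. Inactivation at 25 °C in 0.1 M Na₂P₂O₇, pH 8, enzyme about 0.2 mg/mL, 0.2 mM reagent; NAD⁺ added 1 min before reagent where used. Apparent second-order constant calculated assuming first order in reagent.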

[20] = The compound was tested for the ability to inactivate mouse liver alcohol dehydrogenase in the absence of NAD+K
How it was run: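 Mouse liver ADH, fourfold purified ((NH₄)₂SO₄ 45–65% cut, DEAE-cellulose), incubated at about 0.2 mg/mL with 0.2 mM reagent in 0.1 M Na₂P₂O₇ pH 8, 25 °C; coenzyme, when present, added 1 min before inactivator. Apparent second-order rate constant derived assuming reaction first order in reagent.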

[21] = target: T2, Alcohol dehydrogenase (Homo sapiens); experiment: (§13) The compound was tested for the ability to inactivate human liver alcohol dehydrogenase in the absence of NAD+K
How it was run: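 Human liver ADH purified by CM- and DEAE-cellulose chromatography and (NH₄)₂SO₄ precipitation, with 5% ethanol removed by dialysis. Enzyme about 0.2 mg/mL with 0.2 mM reagent in 0.1 M Na₂P₂O₇, pH 8, 25 °C, no coenzyme. Apparent second-order rate constant assumes first order in reagent.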

[22] = The compound was tested for the ability to inactivate mouse liver alcohol dehydrogenase in the presence of 1 mM NAD+K; Slow inactivation
Rattus norvegicus [23] = experiment: as §10; type: functional; remark: listed apart in the source
How it was run: (§14)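 Male Sprague-Dawley rats (160–200 g), two per experiment; compound suspended in sterile 0.9% saline, single i.p. dose 22–24 h before i.p. ethanol 2 g/kg (40% w/v in saline). Tail-vein blood ethanol by GC (1-propanol internal standard); elimination rate = β slope × dose/extrapolated zero-time level. Liver ADH afterwards: homogenate activity with ethanol/NAD⁺ minus 10 mM pyrazole control, per mg protein.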

[24] = as §5; type: tissue-based; how it was run: as §14; remark: listed apart in the source
[25] = target: T1, Alcohol dehydrogenase (Equus caballus); experiment: The compound was tested for the ability to inactivate horse liver alcohol dehydrogenase in the presence of 1 mM NAD+k
[26] = The compound was tested for the ability to inactivate rat liver alcohol dehydrogenase in the absence of NAD+K
How it was run: (§15)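 Rat liver enzyme purified 15-fold ((NH₄)₂SO₄ 35–75%, DEAE-cellulose). Inactivation with 0.2 mM reagent, 0.1 M pyrophosphate buffer pH 8, 25 °C, enzyme near 0.2 mg/mL; NAD⁺ preincubated 1 min with enzyme before reagent addition. Apparent second-order constants computed on assumption of first-order dependence on reagent.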

[27] = as §2; type: tissue-based; remark: listed apart in the source
How it was run: (§16)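 Fed male Swiss-Webster mice (20–25 g), four or five per group; compound suspended in sterile 0.9% saline, single i.p. dose 22–24 h before i.p. ethanol 3 g/kg (40% w/v in saline). Tail-vein blood ethanol by GC (1-propanol internal standard); elimination rate = β slope × dose/extrapolated zero-time level. Liver ADH afterwards: homogenate activity with ethanol/NAD⁺ minus 10 mM pyrazole control, per mg protein.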

Mus musculus [28] = experiment: as §7; type: functional; how it was run: as §16
[29] = The compound was tested for the ability to inactivate rat liver alcohol dehydrogenase in the presence of 1 mM NAD+K; how it was run: as §15
[30] = target: T2, Alcohol dehydrogenase (Homo sapiens); experiment: as §13; how it was run: as §12; remark: listed apart in the source

Row | SMILES | Rate constant [18] [M⁻¹ s⁻¹] | Rate constant [19] [M⁻¹ s⁻¹] | Rate constant [20] [M⁻¹ s⁻¹] | Rate constant [25] [M⁻¹ s⁻¹] | Rate constant [26] [M⁻¹ s⁻¹] | Rate constant [29] [M⁻¹ s⁻¹] | Rate constant [30] [M⁻¹ s⁻¹] | other results
1 | CS(=O)(=O)OCC(=O)Nc1ccc(CCCC(N)=O)cc1 | – | – | – | – | – | – | – | LD50 [1]: > 480 µmol/kg; inhibition [2]: 38%; LD50 [3]: > 480 µmol/kg; Rate constant [4]: 0.217 M⁻¹ s⁻¹; inhibition [5]: 35%; inhibition [6]: 43%; Rate constant [7]: 0.4 M⁻¹ s⁻¹; inhibition in vivo at 130 µmol/kg (Mus musculus [8]): 70%; inhibition in vivo at 130 µmol/kg (Rattus norvegicus [9]): 15%
2 | CC(=O)Nc1ccc(CCCC(N)=O)cc1 | – | – | – | – | – | – | – | Inhibition (Mus musculus [10]): 60%; inhibition in vivo at 480 µmol/kg (Mus musculus [11]): 43%; inhibition in vivo at 480 µmol/kg (Rattus norvegicus [12]): 0%; Inhibition (Rattus norvegicus [13]): 8%; LD50 [14]: > 480 µmol/kg; Activity [15]: 1500; LD50 [16]: > 480 µmol/kg; inhibition in vivo at 480 µmol/kg (Mus musculus [17]): 60%
3 | NC(=O)CBr | 0.0267 | 0.0483 | 0.147 | 0.000167 | 0.0883 | – | – | LD50 [1]: 270 µmol/kg; Rate constant [21]: 0.0483 M⁻¹ s⁻¹; Rate constant [22]: Slow inactivation; inhibition in vivo at 130 µmol/kg (Rattus norvegicus [23]): 11%; inhibition [24]: 0%; LD50 [3]: 270 µmol/kg; inhibition [27]: 27%; inhibition in vivo at 130 µmol/kg (Mus musculus [8]): 28%; inhibition in vivo at 130 µmol/kg (Mus musculus [28]): 18%
4 | O=C(O)CCCCCCCNC(=O)CBr | 0.105 | 0.833 | 0.0817 | 0.12 | 0.2 | 0.0667 | 0.112 | –
5 | O=C(O)CCCCCCNC(=O)CBr | 0.0983 | 0.138 | 0.127 | 0.00833 | 0.183 | 0.0133 | 0.112 | –

Second part, led by results:

Row | Rate constant [18] [M⁻¹ s⁻¹] | Rate constant [19] [M⁻¹ s⁻¹] | Rate constant [20] [M⁻¹ s⁻¹] | Rate constant [25] [M⁻¹ s⁻¹] | Rate constant [26] [M⁻¹ s⁻¹] | Rate constant [29] [M⁻¹ s⁻¹] | Rate constant [30] [M⁻¹ s⁻¹] | SMILES | other results
6 | 0.717 | 23.3 | 0.147 | 0.05 | 0.152 | 0.0667 | 3.83 | O=C(O)CCCCCCCCCCNC(=O)CBr | –
7 | 0.167 | 4 | 0.0817 | 0.0817 | 0.2 | 0.2 | 0.383 | O=C(O)CCCCCCCCNC(=O)CBr | –

From ChEMBL document CHEMBL1121913, “Inactivation of liver alcohol dehydrogenases and inhibition of ethanol metabolism by ambivalent active-site-directed reagents” (J Med Chem, 1981)
